This is a sample that favours compounds with a hit; in the whole collection about 1.9% have one here.
RanGTP-Imp inh: inhibitors of RanGTP-importin-beta interaction, primary screen, biochemical, FRET, CFP-Ran, YFP-importin-beta, homogeneous | Ran GTPase (GTP-bound) - importin-beta complex | cell-free CFP-Ran/YFP-importin-beta FRET ratio | inhibition, % (concentration not given with the values) | 1.1% of 300,000 active;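 active means more than half of the replicate wells show a fall in the fluorescence ratio signal beyond about 16%, limit read from the data, passing the limit was not always enough; inconclusive means exactly half of the replicate wells pass the set limit; inactive means fewer than half of replicates pass the limit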
Runt-CBFb FRET: inhibitors of RUNX1 Runt–CBFb binding, primary screen, biochemical, FRET, Cerulean-Runt, Venus-CBFb, uHTS. Runt-related transcription factor 1 (Homo sapiens) + Core-binding factor subunit beta …. Cerulean-Runt/Venus-CBFb FRET ratio 530/480, 1 h. inhibition, % at 20 µM. 0.46% of 220,000 active;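 active means inhibition over about 50% at 20 µM in the single-dose screen, limit read from the data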
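Reagent – Venus-CBFb binding partner, 100 nM · Assay system – Cerulean-tagged RUNX1 Runt domain (FRET donor) fusion protein · Input – 100 nM per protein · Incubation – two 1 h room-temperature incubations shielded from light · Measured by – FRET fluorescence · Medium – Tris buffer pH 7.5 with salts and BSA · Benchmarks – unlabeled CBFb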
Hck Nef HTS: inhibitors of Nef-activated human Hck kinase, primary screen, biochemical, Z-Lyte FRET, 384-well, Hck-YEEI; Recombinant Hck-YEEI plus Nef, Z-Lyte FRET kinase assay; inhibition, % at 20 µM; 0.68% of 220,000 active; AID 463187, 2010;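 active means Hck-Nef kinase inhibition above about 50%, limit read from the data; inactive means inhibition below that limit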
Target sequence (P08631 whole entry, looked up): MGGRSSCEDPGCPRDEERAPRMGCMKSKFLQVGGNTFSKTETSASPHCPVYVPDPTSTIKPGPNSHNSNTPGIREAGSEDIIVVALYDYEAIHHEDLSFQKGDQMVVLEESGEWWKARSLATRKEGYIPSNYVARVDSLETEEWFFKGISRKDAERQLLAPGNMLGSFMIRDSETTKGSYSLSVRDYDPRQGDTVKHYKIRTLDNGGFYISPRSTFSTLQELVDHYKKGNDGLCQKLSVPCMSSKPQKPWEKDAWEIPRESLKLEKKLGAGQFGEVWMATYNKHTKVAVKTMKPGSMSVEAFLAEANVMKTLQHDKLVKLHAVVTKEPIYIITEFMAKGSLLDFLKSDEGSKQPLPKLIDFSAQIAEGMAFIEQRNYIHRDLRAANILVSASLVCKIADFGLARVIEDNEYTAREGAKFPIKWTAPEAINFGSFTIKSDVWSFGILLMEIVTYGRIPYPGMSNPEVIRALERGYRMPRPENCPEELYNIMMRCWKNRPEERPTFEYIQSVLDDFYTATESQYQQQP
Tb hexokinase: Trypanosoma brucei hexokinase 1 inhibitors, primary screen, biochemical, G6PDH-coupled NADH absorbance, MLSCN library; 0.11% of 220,000 active; inhibition, % at 10 µM; recombinant TbHK1, G6PDH-coupled NADH A340; AID 1430, 2008; hexokinase 1 [Trypanosoma brucei];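 active means inhibition of 50% or more in the single-dose primary screen; inactive means inhibition below 50%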
Runt-SMMHC FRET: inhibitors of RUNX1 Runt–CBFb-SMMHC binding, primary screen, biochemical, FRET, Cerulean-Runt, Venus-CBFb-SMMHC, uHTS. Runt-related transcription factor 1 (Homo sapiens) + Core-binding factor subunit beta …. Cerulean-Runt/Venus-CBFb-SMMHC FRET ratio 530/480, 1 h. inhibition, % at 20 µM. 0.74% of 220,000 active. AID 1434, 2008;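 active means mean inhibition across duplicate retests at 20 µM reaching about 50%, limit read from the data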;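 further: inhibitors lower the FRET ratio by blocking Runt binding to CBFb-SMMHC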
Runt-CBFb TRFRET: inhibitors of RUNX1 Runt–CBFb binding, biochemical, TR-FRET | inhibition, % at 20 µM | 20% of 480 active | TR-FRET RUNX1 Runt domain-CBFb binding | AID 1502, 2009 | shares compounds with Runt-CBFb FRET; in the data active means inhibition above about 40%
YIC counter: YIC intramolecular FRET probe signal interference, dose response, counter-screen for RanGTP-importin-beta inhibitor project, biochemical, fluorescence FRET; shares compounds with RanGTP-Imp inh; Purified YIC probe, intramolecular FRET ratio YFP/CFP; IC50, µM; 40% of 1,000 active; AID 435026, 2010;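 active means fitted half-maximal inhibitory concentration no more than tenfold above the top dose tested; inconclusive means flat fit with 30 to 70% activity, or poor fit; inactive means half-maximal concentration beyond tenfold above the top dose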
Hck-Nef confirm: retest of Hck:Nef kinase inhibitor hits, confirmation, biochemical, Z-Lyte FRET, 384-well, p-Tyr peptide counterscreen | calls only at 10 µM | 28% of 1,300 active | Recombinant Hck-YEEI:Nef, Z-Lyte FRET kinase assay | shares compounds with Hck Nef HTS;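 active means average inhibition of at least 50%, with Z-scores no higher than 3 in both the phospho-tyrosine peptide and fluorescence counterscreens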
Large screens that a line does not name were inactive (follow-up assays come after a bar, where shown).

Cc1nc(NCCCn2ccnc2)c2ccccc2n1	none
O=S(=O)(Nc1ccc(-c2nc3cccnc3s2)cc1)c1ccccc1F	Runt-CBFb FRET 81, Hck Nef HTS active, Runt-SMMHC FRET 146 | Runt-CBFb TRFRET inactive
COCCOC(=O)C(C#N)c1nc2ccccc2nc1N1CCN(Cc2ccccc2)CC1 (centres undefined)	Runt-CBFb FRET 53.4, Runt-SMMHC FRET 96.9 | Runt-CBFb TRFRET inactive
COC(=O)C1=C(C)NC2=C(C(=O)CCC2)C1c1cccc(C)n1 (centres undefined)	RanGTP-Imp inh 19, Runt-CBFb FRET 60, Runt-SMMHC FRET 132 | Runt-CBFb TRFRET inactive | YIC counter 31
CCN(CC(=O)NCc1cccs1)C(=O)c1ccc(OC)c(OC)c1	none (no result: Runt-CBFb FRET, Hck Nef HTS, Tb hexokinase, Runt-SMMHC FRET)
CC(C)OC(=O)c1c(N)n(CCCN2CCOCC2)c2nc3ccccc3nc12	RanGTP-Imp inh 25, Runt-CBFb FRET 65, Runt-SMMHC FRET 84 | Runt-CBFb TRFRET inactive | YIC counter 31
CCCCc1cc(=O)oc2c(CN(CC)CC)c(O)c(Cl)cc12	RanGTP-Imp inh inconclusive, Runt-CBFb FRET 75, Hck Nef HTS 155, Runt-SMMHC FRET 150 | Runt-CBFb TRFRET inactive
COc1cc(-c2nc3ccccc3s2)ccc1O	Runt-CBFb FRET 79, Hck Nef HTS 155, Runt-SMMHC FRET 154 | Runt-CBFb TRFRET inactive
CCOC(=O)CSc1nnc(CSc2nc3sc4c(c3c(=O)[nH]2)CCCC4)n1-c1ccccc1	RanGTP-Imp inh 32 | YIC counter inactive
O=C(C1Cc2ccccc2CN1C(=O)c1ccccc1)N1CCN(c2ccccc2)CC1 (centres undefined)	none
COc1ccc(OC)c(NC(=O)CCN2CCN(c3ccccc3OC)CC2)c1	none (no result: Runt-CBFb FRET, Hck Nef HTS, Tb hexokinase, Runt-SMMHC FRET)
COc1cc(CN2CCNC(=O)C2CC(=O)N(Cc2nccn2C)C(C)C)cc(OC)c1 (centres undefined)	none
COc1ccc(CCNc2c3ccccc3nc3ccccc23)cc1OC	RanGTP-Imp inh 43, Runt-CBFb FRET 110, Hck Nef HTS 56, Runt-SMMHC FRET 134 | YIC counter 14 | Hck-Nef confirm inactive
Oc1c(C=Nc2ccccc2)sc(=S)n1Cc1ccccc1	RanGTP-Imp inh 39 | YIC counter 44
CCN1C(=O)[C@H]2[C@@H](c3ccc(-c4ccc(C(C)=O)cc4)cc3)N3CCCC[C@@]3(C(=O)OC)[C@H]2C1=O	none (no result: Runt-CBFb FRET, Hck Nef HTS, Tb hexokinase, Runt-SMMHC FRET)
CCC(=O)/C=C1/Sc2ccccc2N1CC	Runt-CBFb FRET 54.7 | Runt-CBFb TRFRET inactive
COc1cc(N2C(=O)C=CC2=O)c(OC)cc1Cl	RanGTP-Imp inh inconclusive, Runt-CBFb FRET 63.6, Runt-SMMHC FRET 69.9 | Runt-CBFb TRFRET inactive
CC(C)c1ccc(CN(C)CC(O)c2ccccc2)cc1 (centres undefined)	none
Cc1cc(=O)oc2cc(OC(C)C(=O)O)c(Cl)cc12 (centres undefined)	none
COc1nc(NCCc2ccc(OC)c(OC)c2)nc(OC)n1	none
CC(C)CCC(=O)N1CCOC1=O	none (no result: Runt-CBFb FRET, Hck Nef HTS, Tb hexokinase, Runt-SMMHC FRET)
Nc1c(C(=O)NCCN2CCOCC2)c2nc3ccccc3nc2n1CCc1ccccc1F	RanGTP-Imp inh 93, Runt-CBFb FRET 70, Hck Nef HTS 51, Runt-SMMHC FRET 61 | Runt-CBFb TRFRET inactive | Hck-Nef confirm inactive
CC1=NN(C(=O)c2ccccc2)C(O)(c2ccc(Br)cc2)C1 (centres undefined)	RanGTP-Imp inh 24 | YIC counter inactive
CC1CN(CCC(=O)Nc2ccc3c(c2)OCO3)CC(C)O1 (centres undefined)	none
CC(C)Cn1c(N)c(C(=O)NCC2CCCO2)c2nc3ccccc3nc21 (centres undefined)	RanGTP-Imp inh 82, Runt-CBFb FRET 52, Hck Nef HTS 53, Runt-SMMHC FRET 58 | Runt-CBFb TRFRET inactive
CN(C)Cc1c(O)ccc2c3c(c(=O)oc12)CCCCC3	RanGTP-Imp inh 20, Runt-CBFb FRET 70, Hck Nef HTS 76, Runt-SMMHC FRET 136 | Runt-CBFb TRFRET inactive | YIC counter 22
Cc1cc(O)ccc1Nc1nc(-c2sc(N)nc2C)cs1	Hck Nef HTS 62 | Hck-Nef confirm active
O=C(CNC(=O)c1ccc(F)cc1)c1ccc(Cl)cc1	none (no result: Runt-CBFb FRET, Hck Nef HTS, Tb hexokinase, Runt-SMMHC FRET)
Cc1ccc(S(=O)(=O)c2c(C)cc(C)[nH]c2=O)cc1	none (no result: Runt-CBFb FRET, Hck Nef HTS, Tb hexokinase, Runt-SMMHC FRET)
CC1CC(C)CN(C(=O)c2nn(C)c3c2CS(=O)(=O)c2ccccc2-3)C1 (centres undefined)	none (no result: Runt-CBFb FRET, Hck Nef HTS, Tb hexokinase, Runt-SMMHC FRET)
CC12CCC(C(=O)NCc3ccccn3)(OC1=O)C2(C)C (centres undefined)	none
Cc1ccccc1C(=O)c1cccn1CC(=O)NCCCN1CCc2ccccc2C1	none
CCOC(=O)c1cc2c(=O)n3ccccc3nc2n(CCOC)c1=NC(=O)C(C)(C)C	RanGTP-Imp inh 77, Runt-CBFb FRET 77, Hck Nef HTS 101 | Runt-CBFb TRFRET inactive
CSc1ccccc1OCc1cc(C(=O)N(Cc2nccn2C)C(C)C)no1	none (no result: Runt-CBFb FRET, Hck Nef HTS, Tb hexokinase, Runt-SMMHC FRET)
S=c1[nH]nc(-c2cc3c(s2)-c2ccccc2CC3)o1	RanGTP-Imp inh 17.3, Runt-CBFb FRET 56.9, Runt-SMMHC FRET 70.2 | Runt-CBFb TRFRET inactive
Cc1[nH]c2ccccc2c1C(=O)C(=O)N1CCN(c2ccccc2F)CC1	none (no result: Runt-CBFb FRET, Hck Nef HTS, Tb hexokinase, Runt-SMMHC FRET)
CC(=O)Nc1ccc(NC(=O)C(C)OC(=O)c2cccc(S(=O)(=O)N3CCCC3)c2)cc1 (centres undefined)	none (no result: Runt-CBFb FRET, Hck Nef HTS, Tb hexokinase, Runt-SMMHC FRET)
CCCCc1cc(=O)oc2c(CN3CCCC3)c(O)c(Cl)cc12	RanGTP-Imp inh 25.5, Runt-CBFb FRET 95.5, Hck Nef HTS 152.9, Runt-SMMHC FRET 135.1 | YIC counter 27.8
O=C1OC[C@H](Cc2ccc3c(c2)OCO3)/C1=C\c1ccc2c(c1)OCO2	none (no result: Runt-CBFb FRET, Hck Nef HTS, Tb hexokinase, Runt-SMMHC FRET)
